Data on eleven compounds can be found in ChEMBL document CHEMBL1121802, “Imine analogues of tricyclic antidepressants” (1981).

Holding throughout (assay type): functional
The subject of assay [1] is Mus musculus. The assay can be described thus: The effect on 24-hour mortality in mice following oral administration.
For assay [2], the system named is Mus musculus. The assay can be described thus: The effect on ataxia in mice following oral administration. The method, boiled down:
(§1)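 Observed at 0.5, 2, 5 and 24 h for ataxia (abnormal gait/imprecise movement), pupil diameter (dissecting microscope, 20×, micrometer), excitement (spontaneous running/jumping) and electroshock protection (corneal electrodes at 2 and 5 h). ED50 by Thompson method.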

Assay [3] has as its system Mus musculus. The assay is described as follows: Compound was tested for antidepressant activity by determining the reversal of tetrabenazine-induced ptosis upon oral administration; 2.0-3.1. The method, boiled down: (§2)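 Mice given test drug orally; 30 min later challenged with tetrabenazine (methanesulfonate) 32 mg/kg ip in 0.05 M KCl pH 2.0. Scored 1 h after test drug for exploratory activity and ptosis; ptosis antagonism = lid closure <50% in both eyes exactly 2 s after placing mouse facing observer. ED50 calculated by Thompson method.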

Assay [4] deals with Mus musculus. The assay can be described thus: The effect on electroshock protection in mice following oral administration. The method in brief:
as §1

Assay [5] deals with Mus musculus. The assay can be described thus: The effect on excitement was measured in mice following oral administration. The method in brief:
as §1

Assay [6] has as its system Mus musculus. The assay can be described thus: Effect on pupil dilation was measured in mice upon oral administration. The method, boiled down:
as §1

For assay [7], the system named is Mus musculus. The assay is described as follows: Compound was tested for antidepressant activity by determining the decreased exploratory activity in mice upon oral administration; 4.2-9.7. The method, boiled down:
as §2

Assay [8] concerns Mus musculus. The assay can be described thus: Compound was tested for antidepressant activity by determining the reversal of tetrabenazine-induced ptosis upon oral administration; 0.5-0.9. The method, boiled down:
as §2

Assay [9] concerns Mus musculus. The assay can be described thus: Compound was tested its antidepressant activity by determining the decreased exploratory activity in mice upon oral administration; 1.1-2.1. The method in brief: as §2
For assay [10], the system named is Mus musculus. The assay can be described thus: Compound was tested for antidepressant activity by determining the reversal of tetrabenazine-induced ptosis upon oral administration; 2.7-5.1. The method, boiled down: as §2
For assay [11], the system named is Mus musculus. The assay is described as follows: Compound was tested for antidepressant activity by determining the decreased exploratory activity in mice upon oral administration; 7.9-16. The method, boiled down: as §2
Assay [12] relates to Mus musculus. The assay can be described thus: Compound was tested for antidepressant activity by determining the reversal of tetrabenazine-induced ptosis upon oral administration; 1.3-2.7. The method, boiled down: as §2
Assay [13] concerns Mus musculus. The assay can be described thus: Compound was tested for antidepressant activity by determining the decreased exploratory activity in mice upon oral administration; 4.7-17. The method in brief:
as §2

The subject of assay [14] is Mus musculus. The assay is described as follows: Antidepressant activity by determining the decreased exploratory activity in mice upon oral administration. The method, boiled down: as §2
The subject of assay [15] is Mus musculus. The assay is described as follows: Compound was tested for antidepressant activity by determining the reversal of tetrabenazine-induced ptosis upon oral administration; 27-60. The method, boiled down:
as §2

In assay [16] the test system is Mus musculus. The assay is described as follows: Compound was tested for antidepressant activity by determining the reversal of tetrabenazine-induced ptosis upon oral administration; 84-110. The method in brief:
as §2

In assay [17] the test system is Mus musculus. The assay is described as follows: Compound was tested for antidepressant activity by determining the decreased exploratory activity in mice upon oral administration. The method, boiled down: as §2
Assay [18] relates to Mus musculus. The assay is described as follows: Antidepressant activity by determining the reversal of tetrabenazine-induced ptosis upon oral administration. The method in brief: as §2
Assay [19] concerns Mus musculus. The assay is described as follows: Compound was tested for its antidepressant activity by determining the decreased exploratory activity in mice upon oral administration; 8.1-15.4. The method, boiled down: as §2
Assay [20] relates to Mus musculus. The assay is described as follows: Compound was tested for antidepressant activity by determining the reversal of tetrabenazine-induced ptosis upon oral administration; 37-170. The method in brief: as §2
The subject of assay [21] is Mus musculus. The assay is described as follows: Compound was tested for antidepressant activity by determining the reversal of tetrabenazine-induced ptosis upon oral administration; 0.3-1.2. The method in brief: as §2
The test system of assay [22] is Mus musculus. The assay can be described thus: Compound was tested for antidepressant activity by determining the decreased exploratory activity in mice upon oral administration; 1.2-5.5. The method in brief: as §2
The subject of assay [23] is Mus musculus. The assay can be described thus: Compound was tested for antidepressant activity by determining the reversal of tetrabenazine-induced ptosis upon oral administration; 0.7-1.9. The method, boiled down: as §2
Assay [24] has as its system Mus musculus. The assay can be described thus: Compound was tested for antidepressant activity by determining the decreased exploratory activity in mice upon oral administration; 6.0-12.0. The method, boiled down: as §2
Assay [25] deals with Mus musculus. The assay is described as follows: Compound was tested for antidepressant activity by determining the decreased exploratory activity in mice upon oral administration; 2.6-28. The method, boiled down:
as §2

As to `CN(C)CCN=c1c2ccccc2ccc2ccccc12`, the ED50 with Mus musculus [1] is 36 mg/kg; in the assay with Mus musculus [2], 4 mg/kg; in the assay with Mus musculus [3] it was 2.5 mg/kg; in the assay on Mus musculus [4], > 324 mg/kg; with Mus musculus [5] it was 7 mg/kg; with Mus musculus [6], 4 mg/kg. This compound showed an ED50 in the assay with Mus musculus [7] of 6.4 mg/kg.
For `NCCN=C1c2ccccc2C2CC2c2ccccc21` (configuration not stated), the ED50 is 200 mg/kg in the assay on Mus musculus [1]; 60 mg/kg with Mus musculus [2]; 0.7 mg/kg in the assay with Mus musculus [8]; 100 mg/kg in the assay on Mus musculus [4]; > 324 mg/kg with Mus musculus [5]; 100 mg/kg in the assay on Mus musculus [6]. Moreover, the ED50 in the assay with Mus musculus [9] is 1.5 mg/kg.
Take `CN(C)CC/N=C1\c2ccccc2C2CC2c2ccc(Cl)cc21` (configuration not stated): the ED50 with Mus musculus [1] worked out at 200 mg/kg; in the assay on Mus musculus [2], 20 mg/kg; in the assay with Mus musculus [10] it was 3.7 mg/kg; in the assay with Mus musculus [4], 200 mg/kg; in the assay on Mus musculus [5], 60 mg/kg; in the assay on Mus musculus [6], 12 mg/kg. In the assay on Mus musculus [11], this compound returned an ED50 of 11.2 mg/kg.
In the case of `CN(C)CCN=C1c2ccccc2CCc2ccccc21`, the ED50 in the assay on Mus musculus [1] was 100 mg/kg; in the assay with Mus musculus [2], 20 mg/kg; in the assay on Mus musculus [12], 1.9 mg/kg; in the assay with Mus musculus [4], 36 mg/kg; in the assay with Mus musculus [5], > 324 mg/kg; in the assay on Mus musculus [6], 20 mg/kg. Further, the ED50 with Mus musculus [13] worked out at 9 mg/kg.
In the case of `CN(C)CC/N=C1\c2ccccc2CS(=O)(=O)c2ccccc21`, the median effective dose (ED50) was > 324 mg/kg with Mus musculus [1]; 200 mg/kg in the assay with Mus musculus [2]; > 125 mg/kg in the assay with Mus musculus [14]; > 324 mg/kg with Mus musculus [4]; 200 mg/kg in the assay with Mus musculus [5]; 36 mg/kg in the assay with Mus musculus [6]. Moreover, the 50% effective dose (ED50) in the assay with Mus musculus [15] came to 40 mg/kg.
Take `CN(C)CCCN=c1c2ccccc2sc2ccccc12`: the ED50 in the assay with Mus musculus [1] was 200 mg/kg; in the assay on Mus musculus [2] it was 60 mg/kg; with Mus musculus [16] it was 96 mg/kg; in the assay on Mus musculus [17] it was 125 mg/kg; with Mus musculus [4], > 324 mg/kg; in the assay on Mus musculus [5], 60 mg/kg. For the same compound, in the assay on Mus musculus [6], the 50% effect level (ED50) was put at a dose of 60 mg/kg.
Regarding `CN(C)CC/N=C1\c2ccccc2CCc2ccc(Cl)cc21` (mixture of isomers), the ED50 with Mus musculus [1] is 100 mg/kg; with Mus musculus [2], 20 mg/kg; in the assay on Mus musculus [18], 4.9 mg/kg; in the assay on Mus musculus [19] it was 11.2 mg/kg; in the assay with Mus musculus [4], 60 mg/kg; with Mus musculus [5], > 324 mg/kg. In the assay on Mus musculus [6], this compound gave an ED50 of 36 mg/kg.
For the compound `c1ccc2c(c1)C(=NCCN1CCOCC1)c1ccccc1C1CC21` (configuration not stated), the ED50 is > 324 mg/kg in the assay with Mus musculus [1]; 200 mg/kg with Mus musculus [2]; 79 mg/kg with Mus musculus [20]; > 125 mg/kg in the assay with Mus musculus [14]; > 324 mg/kg in the assay with Mus musculus [4]; > 324 mg/kg in the assay on Mus musculus [5]. For the same compound, the ED50 with Mus musculus [6] is > 324 mg/kg.
For `CNCCN=C1c2ccccc2C2CC2c2ccccc21` (configuration not stated), the ED50 in the assay with Mus musculus [1] was 300 mg/kg; in the assay with Mus musculus [2] it was 36 mg/kg; in the assay with Mus musculus [21] it was 0.6 mg/kg; in the assay with Mus musculus [22] it was 2.6 mg/kg; with Mus musculus [4] it was 300 mg/kg; in the assay with Mus musculus [5] it was > 324 mg/kg. Besides, the 50% effect level with Mus musculus [6] (ED50) was put at a dose of 60 mg/kg.
For `CCNCCN=C1c2ccccc2C2CC2c2ccccc21` (configuration not stated), the ED50 in the assay on Mus musculus [1] is 200 mg/kg; in the assay on Mus musculus [2], 36 mg/kg; in the assay on Mus musculus [23] it was 1.1 mg/kg; in the assay on Mus musculus [4], > 324 mg/kg; in the assay on Mus musculus [5] it was > 324 mg/kg; with Mus musculus [6] it was 36 mg/kg. The same compound yielded an ED50 in the assay on Mus musculus [24] of 8.4 mg/kg.
Consider `CNCCN=C1c2ccccc2CCc2ccccc21`, for which the ED50 was 200 mg/kg in the assay with Mus musculus [1]; 36 mg/kg in the assay on Mus musculus [2]; < 5 mg/kg in the assay on Mus musculus [18]; > 324 mg/kg in the assay with Mus musculus [4]; > 324 mg/kg with Mus musculus [5]; 60 mg/kg with Mus musculus [6]. The compound further yielded an ED50 with Mus musculus [25] of 8.5 mg/kg.
